This note sets out measurements from ChEMBL document CHEMBL1255381, “Golgicide A reveals essential roles for GBF1 in Golgi assembly and function” (Nat Chem Biol, 2009).

Holding throughout (assay type): cell-based
Settings in all cases: Chlorocebus sabaeus

Assay [1] deals with Vero. Description: Inhibition of Arf1 in african green monkey Vero cells assessed as tubule formation from trans golgi network and endosomes before its dispersal at 10 ug/ml after 1 hr by immunofluorescence method.
For assay [2], the system named is Vero. The assay is described as follows: Inhibition of GBF1 in african green monkey Vero cells assessed as tubule formation from trans golgi network and endosomes before its dispersal in african green monkey Vero cells at 10 uM after 1 hr by immunofluorescence method.
In assay [3] the test system is Vero. Description: Inhibition of GBF1 in african green monkey Vero cells assessed as inhibition of StxB-SS retrogade transport from endosomes to TGN at 10 uM by immunofluorescence method.
Assay [4] has as its system Vero. The assay is described as follows: Inhibition of Arf1 in african green monkey Vero cells overexpressing BIG1 assessed as punctate and diffuse distribution of medial-Golgi marker giantin from golgi at 10 ug/ml after 1 hr by immunofluorescence method.
The subject of assay [5] is Vero. The assay is described as follows: Inhibition of Arf1 in african green monkey Vero cells assessed as punctate and diffuse distribution of medial-Golgi marker giantin at 10 ug/ml after 1 hr by immunofluorescence method.
Assay [6] deals with Vero. Description: Inhibition of GBF1 QNV deleted mutant in african green monkey Vero cells assessed as effect on change in golgi morphology at 10 uM after 1 hr by immunofluorescence method.
In assay [7] the test system is Vero. The assay is described as follows: Inhibition of Arf1 in african green monkey Vero cells assessed as punctate and diffuse distribution of cis-Golgi marker GM130 at 10 ug/ml after 1 hr by immunofluorescence method.
In assay [8] the test system is Vero. Description: Inhibition of Arf1 in african green monkey Vero cells expressing GBF1 QNV deleted mutant assessed as effect on change in golgi morphology at 10 ug/ml after 1 hr by immunofluorescence method.
For assay [9], the system named is Vero. The assay is described as follows: Restoration of Arf1-GTP levels in african green monkey Vero cells expressing GBF1-M832L mutant at 10 ug/ml after 1 hr.
For assay [10], the system named is Vero. Description: Inhibition of Arf1 in african green monkey Vero cells assessed as rapid GGA3 dispersal from trans golgi network at 10 ug/ml after 5 mins by immunofluorescence method.
Assay [11] relates to Vero. The assay is described as follows: Inhibition of GBF1 in african green monkey Vero cells assessed as punctate and diffuse distribution of medial-Golgi marker giantin […] at 10 uM after 1 hr by immunofluorescence method.
The subject of assay [12] is Vero. The assay is described as follows: Inhibition of Arf1 in african green monkey Vero cells assessed as decrease in Arf1-GTP levels at 10 ug/ml after 1 hr. The gist of the method:
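Vero cells transduced with adenoviral Arf1-V5, alone or with GBF1-ML-HA; next day reseeded, then 45 min at 37°C with medium, BFA 10 µg/ml or compound 10 μM. Lysates pulled down with GGA3 VHS-GAT-GST on glutathione agarose, 30 min 4°C; Arf1-GTP by anti-V5 Western, band densitometry, duplicate experiments averaged.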

Assay [13] concerns Vero. Description: Inhibition of Arf1 in african green monkey Vero cells assessed as rapid AP-1 dispersal from golgi membranes at 10 ug/ml after 5 mins by immunofluorescence method.
Assay [14] has as its system Vero. The assay is described as follows: Inhibition of Arf1 in african green monkey Vero cells expressing GBF1 QNV to AAA mutant assessed as effect on change in golgi morphology at 10 ug/ml after 1 hr by immunofluorescence method.
Assay [15] relates to Vero. Description: Inhibition of Arf1 in african green monkey Vero cells assessed as giantin positive punctate structures in contact with Sec31-positive ER exit site at 10 ug/ml after 1 hr by immunofluorescence method. The gist of the method:
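Vero cells given BFA 10 μg/ml or compound 10 μM for 60 min, fixed, co-stained for giantin and ER exit site marker Sec31; giantin puncta relative to ERES scored by immunofluorescence.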

Assay [16] has as its system Vero. The assay is described as follows: Inhibition of Arf1 in african green monkey Vero cells assessed as inhibition of StxB-SS retrogade transport from endosomes to TGN at 10 ug/ml by immunofluorescence method.
Assay [17] deals with Vero. Description: Inhibition of Arf1 in african green monkey Vero cells assessed as rapid COPI redistribution from golgi at 10 ug/ml after 5 mins by immunofluorescence method.
The test system of assay [18] is Vero. The assay is described as follows: Inhibition of Arf1 in african green monkey Vero cells expressing GBF1-M832L mutant assessed as inhibition of StxB-SS retrogade transport from endosomes to TGN in african green monkey Vero cells at 10 ug/ml by immunofluorescence method.
Assay [19] relates to Vero. Description: Inhibition of GBF1 QNV to AAA mutant in african green monkey Vero cells assessed as effect on change in golgi morphology at 10 uM after 1 hr by immunofluorescence method.
Assay [20] relates to Vero. Description: Induction of GBF1 in african green monkey Vero cells assessed as punctate and diffuse distribution of cis-Golgi marker GM130 from TGN at 10 uM after 1 hr by immunofluorescence method.

Active and inactive are the calls of the source. No cut-off for these calls is given here.

Consider `C[C@H]1CCC/C=C/[C@@H]2C[C@H](O)C[C@H]2[C@H](O)/C=C/C(=O)O1`, for which the inhibition result in assay [1], in assay [3], in assay [5], in [6], in assay [7] and in assay [10] was “Active” in each case. Also, the inhibition result in assay [11], in assay [12], in assay [13], in [15], in assay [16] and in assay [17] was “Active” throughout. Also, the inhibition result in assay [19] was “Active”. The inhibition entry in [2], in [4], in assay [8], in assay [14] and in assay [18] was “inactive” in each case. Further, the outcome in assay [9] was inactive. The result in assay [20] was Active.
